# Source: ChEMBL document CHEMBL5550118, “Human mitochondrial glutathione transferases: Kinetic parameters and accommodation of a mitochondria-targeting group in substrates” (Bioorg Med Chem, 2024)
# B1: Glutathione S-transferase A1 (Homo sapiens), P08263 (protein)
# chain: MAEKPKLHYFNARGRMESTRWLLAAAGVEFEEKFIKSAEDLDKLRNDGYLMFQQVPMVEIDGMKLVQTRAILNYIASKYNLYGKDIKERALIDMYIEGIADLGEMILLLPVCPPEEKDAKLALIKEKIKNRYFPAFEKVLKSHGQDYLVGNKLSRADIHLVELLYYVEELDSSLISSFPLLKALKTRISNLPTVKKFLQPGSPRKPPMDEKSLEEARKIFRF
# B2: Glutathione S-transferase kappa 1 (Homo sapiens), Q9Y2Q3 (protein)
# chain: MGPLPRTVELFYDVLSPYSWLGFEILCRYQNIWNINLQLRPSLITGIMKDSGNKPPGLLPRKGLYMANDLKLLRHHLQIPIHFPKDFLSVMLEKGSLSAMRFLTAVNLEHPEMLEKASRELWMRVWSRNEDITEPQSILAAAEKAGMSAEQAQGLLEKIATPKVKNQLKETTEAACRYGAFGLPITVAHVDGQTHMLFGSDRMELLAHLLGEKWMGPIPPAVNARL
# B3: Glutathione S-transferase A4 (Homo sapiens), O15217 (protein)
# chain: MAARPKLHYPNGRGRMESVRWVLAAAGVEFDEEFLETKEQLYKLQDGNHLLFQQVPMVEIDGMKLVQTRSILHYIADKHNLFGKNLKERTLIDMYVEGTLDLLELLIMHPFLKPDDQQKEVVNMAQKAIIRYFPVFEKILRGHGQSFLVGNQLSLADVILLQTILALEEKIPNILSAFPFLQEYTVKLSNIPTIKRFLEPGSKKKPPPDEIYVRTVYNIFRP
# How the values were obtained:
# [1] = GSH reactivity in […] at 30 degreeC assessed as second-order reaction rate constant; format: ADME; settings: buffer
# [2] = substrate: O=[N+]([O-])c1ccc(Cl)c([N+](=O)[O-])c1; assay: Substrate activity at N-terminal His6 tagged human GSTA1-1 expressed in Escherichia coli BL21(DE3) assessed as catalytic constant at pH 8 at 30 degreeC by Michaelis-Menten analysis
# Procedure, shortened: (§1)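 His6/TEV-tagged human GST was expressed in E. coli BL21(DE3) and purified on Ni-NTA. Assays used 0.1 M HEPES-HCl, pH 8, 30 °C. One substrate was varied: CDNB or chloronitrobenzene derivatives (derivatives 0.0625–2 mM) with 10 mM GSH, or GSH with 1 mM CDNB. Initial conjugate-formation rates were read at substrate-specific wavelengths, in triplicate. Triplicate background rates were subtracted. Enzyme amount was adjusted as needed. Fit by Michaelis–Menten non-linear regression or Lineweaver–Burk.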
# [3] = substrate: O=[N+]([O-])c1cc([N+](=O)[O-])c(NCCCC[P+](c2ccccc2)(c2ccccc2)c2ccccc2)cc1Cl; assay: (§2) Substrate activity at N-terminal His6 tagged human GSTA1-1 expressed in Escherichia coli BL21(DE3) assessed as Kcat/Km at pH 8 at 30 degreeC by Michaelis-Menten analysis; procedure, shortened: as §1
# [4] = substrate: O=[N+]([O-])c1ccc(Cl)c([N+](=O)[O-])c1; assay: as §2; procedure, shortened: as §1
# [5] = substrate: O=[N+]([O-])c1ccc(Cl)c([N+](=O)[O-])c1; assay: Substrate activity at N-terminal His6 tagged human GSTA1-1 expressed in Escherichia coli BL21(DE3) assessed as Kcat/Km at pH 6.5 at 30 degreeC by Michaelis-Menten analysis
# Procedure, shortened: (§3)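 N-terminal His6/TEV-tagged human enzyme, expressed in E. coli BL21(DE3) and Ni-NTA purified. Run in 0.1 M sodium phosphate, pH 6.5, 30 °C. CDNB was varied with GSH fixed at 10 mM, or GSH was varied with CDNB fixed at 1 mM (GSH constants apparent). Conjugate formation read at 340 nm as initial rates over ≥1 min, in triplicate. A single background rate was subtracted, then fitted to Michaelis–Menten by non-linear regression.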
# [6] = substrate: O=C(NCCCCC[P+](c1ccccc1)(c1ccccc1)c1ccccc1)c1ccc(Cl)c([N+](=O)[O-])c1; assay: (§4) Substrate activity at N-terminal His6 tagged human GSTA1-1 expressed in Escherichia coli BL21(DE3) assessed as Kcat/Km at pH 8 at 30 degreeC by Lineweaver-Burk plot analysis
# Procedure, shortened: (§5)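 N-terminal His6/TEV-tagged enzyme was expressed in E. coli BL21(DE3) by IPTG induction at 15 °C and purified on Ni-NTA. Assays used 0.1 M HEPES-HCl pH 8, 30°C, with GSH fixed at 10 mM and substrate varied from 0.0625 to 2 mM. Conjugate formation was read by UV absorbance, and initial rates were measured in triplicate after subtracting the background rate. Constants came from a double-reciprocal Lineweaver-Burk fit.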
# [7] = substrate: COC(=O)c1cc([N+](=O)O)ccc1Cl; assay: as §4; procedure, shortened: as §5
# [8] = substrate: O=C(NCCCCC[P+](c1ccccc1)(c1ccccc1)c1ccccc1)c1cc([N+](=O)O)ccc1Cl; assay: as §4; procedure, shortened: as §5
# [9] = substrate: COC(=O)c1ccc(Cl)c([N+](=O)[O-])c1; assay: as §4; procedure, shortened: as §5
# [10] = substrate: O=[N+]([O-])c1ccc(Cl)c([N+](=O)[O-])c1; assay: Substrate activity at N-terminal His6 tagged human GSTA1-1 expressed in Escherichia coli BL21(DE3) assessed as Km at pH 8 at 30 degreeC by Michaelis-Menten analysis; procedure, shortened: as §1
# [11] = substrate: O=[N+]([O-])c1ccc(Cl)c([N+](=O)[O-])c1; assay: Substrate activity at N-terminal His6 tagged human GSTA1-1 expressed in Escherichia coli BL21(DE3) assessed as Km at pH 6.5 at 30 degreeC by Michaelis-Menten analysis; procedure, shortened: as §3
# [12] = substrate: O=[N+]([O-])c1ccc(Cl)c([N+](=O)[O-])c1; assay: Substrate activity at N-terminal His6 tagged human GSTA1-1 expressed in Escherichia coli BL21(DE3) assessed as catalytic constant at pH 6.5 at 30 degreeC by Michaelis-Menten analysis; procedure, shortened: as §3
# [13] = substrate: O=C(NCCCCC[P+](c1ccccc1)(c1ccccc1)c1ccccc1)c1cc([N+](=O)O)ccc1Cl; assay: Substrate activity at N-terminal His6 tagged human GSTA1-1 expressed in Escherichia coli BL21(DE3) assessed as catalytic constant at pH 8 at 30 degreeC by Lineweaver-Burk plot analysis
# Procedure, shortened: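 Assayed in 0.1 M HEPES-HCl pH 8 at 30°C. GSH fixed at 10 mM and chloronitrobenzene substrate varied 0.0625–2 mM. Initial rate of GS-conjugate formation read by UV absorbance at a substrate-specific wavelength. Background chemical rate (triplicate) subtracted. Triplicate rates, kcat from best-line fit of double-reciprocal plot.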
# [14] = substrate: O=[N+]([O-])c1cc([N+](=O)[O-])c(NCCCC[P+](c2ccccc2)(c2ccccc2)c2ccccc2)cc1Cl; assay: (§6) Substrate activity at N-terminal His6 tagged human GSTK1-1 expressed in Escherichia coli BL21(DE3) assessed as Kcat/Km at pH 8 at 30 degreeC by Michaelis-Menten analysis; procedure, shortened: as §1
# [15] = substrate: O=[N+]([O-])c1ccc(Cl)c([N+](=O)[O-])c1; assay: as §6; procedure, shortened: as §1
# [16] = substrate: COC(=O)c1cc([N+](=O)O)ccc1Cl; assay: (§7) Substrate activity at N-terminal His6 tagged human GSTK1-1 expressed in Escherichia coli BL21(DE3) assessed as Kcat/Km at pH 8 at 30 degreeC by Lineweaver-Burk plot analysis; procedure, shortened: as §5
# [17] = substrate: COC(=O)c1ccc(Cl)c([N+](=O)[O-])c1; assay: as §7; procedure, shortened: as §5
# [18] = substrate: O=[N+]([O-])c1ccc(Cl)c([N+](=O)[O-])c1; assay: Substrate activity at N-terminal His6 tagged human GSTK1-1 expressed in Escherichia coli BL21(DE3) assessed as Km at pH 8 at 30 degreeC by Michaelis-Menten analysis; procedure, shortened: as §1
# [19] = substrate: COC(=O)c1cc([N+](=O)O)ccc1Cl; assay: Substrate activity at N-terminal His6 tagged human GSTK1-1 expressed in Escherichia coli BL21(DE3) assessed as catalytic constant at pH 8 at 30 degreeC by Lineweaver-Burk plot analysis; procedure, shortened: as §5
# [20] = substrate: O=[N+]([O-])c1ccc(Cl)c([N+](=O)[O-])c1; assay: Substrate activity at N-terminal His6 tagged human GSTK1-1 expressed in Escherichia coli BL21(DE3) assessed as catalytic constant at pH 8 at 30 degreeC by Michaelis-Menten analysis; procedure, shortened: as §1
# [21] = substrate: O=C(NCCCCC[P+](c1ccccc1)(c1ccccc1)c1ccccc1)c1ccc(Cl)c([N+](=O)[O-])c1; assay: (§8) Substrate activity at N-terminal His6 tagged human GSTA4-4 expressed in Escherichia coli BL21(DE3) assessed as Kcat/Km at pH 8 at 30 degreeC by Lineweaver-Burk plot analysis; procedure, shortened: as §5
# [22] = substrate: COC(=O)c1cc([N+](=O)O)ccc1Cl; assay: as §8; procedure, shortened: as §5
# [23] = substrate: COC(=O)c1ccc(Cl)c([N+](=O)[O-])c1; assay: as §8; procedure, shortened: as §5
# [24] = substrate: COC(=O)c1cc([N+](=O)O)ccc1Cl; assay: Substrate activity at N-terminal His6 tagged human GSTA4-4 expressed in Escherichia coli BL21(DE3) assessed as catalytic constant at pH 8 at 30 degreeC by Lineweaver-Burk plot analysis; procedure, shortened: as §5
# [25] = substrate: O=[N+]([O-])c1ccc(Cl)c([N+](=O)[O-])c1; assay: Substrate activity at N-terminal His6 tagged human GSTA4-4 expressed in Escherichia coli BL21(DE3) assessed as Km at pH 8 at 30 degreeC by Michaelis-Menten analysis; procedure, shortened: as §1
# [26] = substrate: O=[N+]([O-])c1ccc(Cl)c([N+](=O)[O-])c1; assay: Substrate activity at N-terminal His6 tagged human GSTA4-4 expressed in Escherichia coli BL21(DE3) assessed as Kcat/Km at pH 6.5 at 30 degreeC by Michaelis-Menten analysis; procedure, shortened: as §3
# [27] = substrate: O=[N+]([O-])c1ccc(Cl)c([N+](=O)[O-])c1; assay: Substrate activity at N-terminal His6 tagged human GSTA4-4 expressed in Escherichia coli BL21(DE3) assessed as catalytic constant at pH 8 at 30 degreeC by Michaelis-Menten analysis; procedure, shortened: as §1
# [28] = substrate: O=[N+]([O-])c1cc([N+](=O)[O-])c(NCCCC[P+](c2ccccc2)(c2ccccc2)c2ccccc2)cc1Cl; assay: (§9) Substrate activity at N-terminal His6 tagged human GSTA4-4 expressed in Escherichia coli BL21(DE3) assessed as Kcat/Km at pH 8 at 30 degreeC by Michaelis-Menten analysis; procedure, shortened: as §1
# [29] = substrate: O=[N+]([O-])c1ccc(Cl)c([N+](=O)[O-])c1; assay: as §9; procedure, shortened: as §1
# [30] = substrate: O=[N+]([O-])c1ccc(Cl)c([N+](=O)[O-])c1; assay: Substrate activity at N-terminal His6 tagged human GSTA4-4 expressed in Escherichia coli BL21(DE3) assessed as catalytic constant at pH 6.5 at 30 degreeC by Michaelis-Menten analysis; procedure, shortened: as §3
# [31] = substrate: O=[N+]([O-])c1ccc(Cl)c([N+](=O)[O-])c1; assay: Substrate activity at N-terminal His6 tagged human GSTA4-4 expressed in Escherichia coli BL21(DE3) assessed as Km at pH 6.5 at 30 degreeC by Michaelis-Menten analysis; procedure, shortened: as §3
molecule,measurement,setting,value
O=[N+]([O-])c1cc([N+](=O)[O-])c(NCCCC[P+](c2ccccc2)(c2ccccc2)c2ccccc2)cc1Cl,K,[1],1.5 10^-5/mM/s
COC(=O)c1ccc(Cl)c([N+](=O)[O-])c1,K,[1],2.92 10^-6/mM/s
O=[N+]([O-])c1ccc(Cl)c([N+](=O)[O-])c1 [DINITROCHLOROBENZENE],K,[1],5.05 10^-5/mM/s
B1,kcat,[2],45.3 s⁻¹
same,kcat/Km,[3],101000 M⁻¹ s⁻¹
same,kcat/Km,[4],353000 M⁻¹ s⁻¹
same,kcat/Km,[5],71900 M⁻¹ s⁻¹
same,kcat/Km,[6],21600 M⁻¹ s⁻¹
same,kcat/Km,[7],1380 M⁻¹ s⁻¹
same,kcat/Km,[8],6.49 10^-2/mM/s
same,kcat/Km,[9],4320 M⁻¹ s⁻¹
same,Km,[10],128 µM
same,Km,[11],492 µM
same,kcat,[12],35.4 s⁻¹
same,kcat,[13],4.67 10^-2/s
B2,kcat/Km,[14],287 M⁻¹ s⁻¹
same,kcat/Km,[15],7670 M⁻¹ s⁻¹
same,kcat/Km,[16],6.13 10^-2/mM/s
same,kcat/Km,[17],351 M⁻¹ s⁻¹
same,Km,[18],1900 µM
same,kcat,[19],9.45 10^-2/s
same,kcat,[20],14.6 s⁻¹
B3,kcat/Km,[21],2570 M⁻¹ s⁻¹
same,kcat/Km,[22],5.91 10^-2/mM/s
same,kcat/Km,[23],146 M⁻¹ s⁻¹
same,kcat,[24],5.61 10^-2/s
same,Km,[25],253 µM
same,kcat/Km,[26],2930 M⁻¹ s⁻¹
same,kcat,[27],4.94 s⁻¹
same,kcat/Km,[28],32200 M⁻¹ s⁻¹
same,kcat/Km,[29],19500 M⁻¹ s⁻¹
same,kcat,[30],14.9 s⁻¹
same,Km,[31],5200 µM
